Experimental data from ChEMBL document CHEMBL2040729, “Lead optimization of 17β-HSD1 inhibitors of the (hydroxyphenyl)naphthol sulfonamide type for the treatment of endometriosis” (J Med Chem, 2012).

What was measured:
[1] = target: T1, 17-beta-hydroxysteroid dehydrogenase type 1 (Homo sapiens, UniProt P14061); test: Inhibition of 17betaHSD1 in human T47D cells using [3H]E1 as substrate incubated for 30 mins prior to substrate addition measured after 30 mins by radioflow detection assay; assay type: cell-based
T1 sequence (P14061 whole entry): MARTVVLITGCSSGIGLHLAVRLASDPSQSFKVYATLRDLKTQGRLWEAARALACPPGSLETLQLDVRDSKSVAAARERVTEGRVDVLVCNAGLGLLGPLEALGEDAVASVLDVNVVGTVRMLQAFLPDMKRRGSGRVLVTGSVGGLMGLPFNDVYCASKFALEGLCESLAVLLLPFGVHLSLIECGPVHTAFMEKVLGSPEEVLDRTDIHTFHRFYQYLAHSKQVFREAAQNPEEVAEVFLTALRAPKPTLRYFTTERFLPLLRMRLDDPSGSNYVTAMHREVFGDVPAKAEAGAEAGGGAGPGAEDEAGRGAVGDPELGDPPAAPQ
Method in brief: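 T47D cells kept in RPMI 1640 with 10% FCS, glutamine, insulin-zinc, pyruvate, antibiotics. Seeded at 5 × 10^5 cells/well in DMEM with FCS, switched to serum-free DMEM after 24 h. Compound added in DMSO (1% final), 30 min preincubation at 37 °C, 5% CO2. Then unlabeled + [3H]-E1 (50 nM final) for 30 min. Steroids extracted into diethylether. Mean of three determinations.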

[2] = target: Estrogen receptor beta (Homo sapiens) (UniProt Q92731); test: Relative binding affinity to human recombinant ERbeta receptor using [3H]E2 as substrate after 1 hr by liquid scintillation counting relative to E2
Chain of Estrogen receptor beta (Homo sapiens) (Q92731 whole entry): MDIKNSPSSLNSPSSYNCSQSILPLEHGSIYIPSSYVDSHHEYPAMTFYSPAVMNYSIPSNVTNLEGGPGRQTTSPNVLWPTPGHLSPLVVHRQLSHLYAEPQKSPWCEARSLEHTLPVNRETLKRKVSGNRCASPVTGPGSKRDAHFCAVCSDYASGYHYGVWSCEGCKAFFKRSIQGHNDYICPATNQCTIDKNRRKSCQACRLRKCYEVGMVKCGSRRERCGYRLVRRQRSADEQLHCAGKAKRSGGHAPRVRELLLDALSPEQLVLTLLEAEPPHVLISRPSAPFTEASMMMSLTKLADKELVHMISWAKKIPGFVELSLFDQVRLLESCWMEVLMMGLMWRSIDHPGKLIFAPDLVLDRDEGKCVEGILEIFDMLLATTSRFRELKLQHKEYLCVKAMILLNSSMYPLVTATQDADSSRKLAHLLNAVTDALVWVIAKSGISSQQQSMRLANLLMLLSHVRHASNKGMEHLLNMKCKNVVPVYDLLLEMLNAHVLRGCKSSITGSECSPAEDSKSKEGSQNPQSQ
Method in brief: (§1)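 Recombinant human ERα or ERβ (0.25 pmol) incubated 1 h at rt with [3H]-E2 (10 nM) and compound in DMSO (5% final). Nonspecific binding defined with diethylstilbestrol 10 μM. Bound complex captured on hydroxyapatite, washed, resuspended in ethanol, counted by liquid scintillation. Concentrations displacing 50% of bound label compared with E2, which is set at 100%.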

Callithrix jacchus [3] = species on record: Callithrix jacchus; test: Inhibition of mormoset placenta cytosolic 17betaHSD1 using [3H]E1 as substrate at 50 nM after 10 mins by radioflow detection assay
[4] = target: T2, 17-beta-hydroxysteroid dehydrogenase type 2 (Homo sapiens, UniProt P37059); test: Inhibition of human placenta microsomal 17betaHSD2 using [3H]E2 as substrate after 20 mins by radioflow detection assay
T2 sequence (P37059 whole entry): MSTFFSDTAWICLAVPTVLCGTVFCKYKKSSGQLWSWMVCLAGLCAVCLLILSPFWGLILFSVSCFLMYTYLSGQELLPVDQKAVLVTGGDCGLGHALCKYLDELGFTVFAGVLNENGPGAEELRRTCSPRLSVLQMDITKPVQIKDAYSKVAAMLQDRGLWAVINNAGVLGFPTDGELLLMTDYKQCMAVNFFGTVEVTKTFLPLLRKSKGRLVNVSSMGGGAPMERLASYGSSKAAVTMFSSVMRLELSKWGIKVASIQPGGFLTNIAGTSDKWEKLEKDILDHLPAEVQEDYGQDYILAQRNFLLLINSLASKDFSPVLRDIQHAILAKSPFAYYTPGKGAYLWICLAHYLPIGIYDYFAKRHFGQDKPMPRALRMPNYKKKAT
Method in brief: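 Microsomal (pellet) fraction of fresh human placenta incubated with NAD+ 1500 μM, compound, and unlabeled + [3H]-E2 (500 nM final) for 20 min at 37 °C. Stopped with 1 mM HgCl2, ether-extracted. Steroids separated by HPLC with radioflow detection, conversion computed. Mean of three determinations.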

Callithrix jacchus [5] = species on record: Callithrix jacchus; test: Inhibition of mormoset placenta microsomal 17betaHSD2 using [3H]E2 as substrate at 50 nM after 20 mins by radioflow detection assay
[6] = target: T3, Estrogen receptor (Homo sapiens) (UniProt P03372); test: Relative binding affinity to human recombinant ERalpha receptor using [3H]E2 as substrate after 1 hr by liquid scintillation counting relative to E2; method in brief: as §1
T3 sequence (whole entry): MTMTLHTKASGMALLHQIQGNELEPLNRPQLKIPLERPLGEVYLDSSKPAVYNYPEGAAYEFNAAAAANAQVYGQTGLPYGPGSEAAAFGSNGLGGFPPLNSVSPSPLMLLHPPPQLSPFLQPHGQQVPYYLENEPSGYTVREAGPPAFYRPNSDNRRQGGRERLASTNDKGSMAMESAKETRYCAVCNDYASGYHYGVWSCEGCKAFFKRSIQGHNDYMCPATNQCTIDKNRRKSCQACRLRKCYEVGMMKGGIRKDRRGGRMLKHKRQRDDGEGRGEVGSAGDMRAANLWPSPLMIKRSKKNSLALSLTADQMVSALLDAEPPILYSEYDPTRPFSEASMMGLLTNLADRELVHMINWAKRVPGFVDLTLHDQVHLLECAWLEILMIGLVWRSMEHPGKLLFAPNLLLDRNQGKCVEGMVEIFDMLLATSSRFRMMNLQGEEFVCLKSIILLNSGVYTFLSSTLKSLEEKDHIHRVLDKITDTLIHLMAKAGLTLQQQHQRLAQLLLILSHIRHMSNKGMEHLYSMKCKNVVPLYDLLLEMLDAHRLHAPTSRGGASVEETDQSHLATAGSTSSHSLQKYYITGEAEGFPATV

[7] = target: T1, 17-beta-hydroxysteroid dehydrogenase type 1; test: Inhibition of human placenta cytosolic 17betaHSD1 using [3H]E1 as substrate after 10 mins by radioflow detection assay
Method in brief: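 Cytosolic 17β-HSD1 from fresh human placenta, obtained by ammonium sulfate precipitation. Incubated at 37 °C in 50 mM phosphate buffer with 20% glycerol and EDTA, with NADH 500 μM and compound (DMSO 1% final). Started with unlabeled + [3H]-E1 (500 nM final), stopped after 10 min with HgCl2, ether-extracted. E1/E2 quantified by radioflow HPLC as % conversion. At least three independent experiments.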

[8] = target: T4, 17-beta-hydroxysteroid dehydrogenase type 1 (Homo sapiens) (UniProt P14061); test: Inhibition of human placenta cytosolic 17betaHSD1 using [3H]E1 as substrate at 10 nM after 10 mins by radioflow detection assay
T4 sequence (whole entry): T1 sequence (P14061 whole entry)

| IC50 [1] | RBA [2] | inhibition (Callithrix jacchus [3]) | IC50 [4] | inhibition (Callithrix jacchus [5]) | RBA [6] | IC50 [7] | inhibition [8] | Structure (SMILES) |
| --- | --- | --- | --- | --- | --- | --- | --- | --- |
| 555 nM | < 0.1% | 25% | 825 nM | 30% | < 0.1% | 25 nM |  | N#Cc1ccc(S(=O)(=O)Nc2cccc(-c3c(O)ccc4cc(-c5cccc(O)c5)ccc34)c2)cc1 |
| 462 nM | < 0.1% | < 10% | 238 nM | 21% | < 0.1% | 17 nM | > 30% | O=[N+]([O-])c1ccccc1S(=O)(=O)Nc1cccc(-c2c(O)ccc3cc(-c4cccc(O)c4)ccc23)c1 |
| 396 nM | < 0.1% | 16% | 374 nM | 17% | < 0.1% | 20 nM | > 30% | O=[N+]([O-])c1cccc(S(=O)(=O)Nc2cccc(-c3c(O)ccc4cc(-c5cccc(O)c5)ccc34)c2)c1 |
| 240 nM | < 0.1% | 31% | 408 nM | < 10% | < 0.1% | 12 nM |  | CC(=O)Nc1ccc(S(=O)(=O)Nc2cccc(-c3c(O)ccc4cc(-c5cccc(O)c5)ccc34)c2)cc1 |
| 753 nM | < 0.1% | 28% | 1060 nM | 13% | < 0.1% | 49 nM | > 30% | O=[N+]([O-])c1ccc(S(=O)(=O)Nc2cccc(-c3c(O)ccc4cc(-c5cccc(O)c5)ccc34)c2)cc1 |
| 637 nM | < 0.1% | 24% | 834 nM | 20% | < 0.1% | 53 nM |  | O=S(=O)(Nc1cccc(-c2c(O)ccc3cc(-c4cccc(O)c4)ccc23)c1)c1ccc(F)cc1 |
| 1010 nM | < 0.1% | < 10% | 352 nM | 30% | < 0.1% | 19 nM |  | O=S(=O)(Nc1cccc(-c2c(O)ccc3cc(-c4cccc(O)c4)ccc23)c1)c1ccc(O)cc1 |
| 633 nM | < 0.1% | < 10% | 367 nM | 11% | < 0.1% | 35 nM |  | Cc1ccc(S(=O)(=O)Nc2cccc(-c3c(O)ccc4cc(-c5cccc(O)c5)ccc34)c2)cc1 |

More lines, now with the values behind:

| Structure (SMILES) | IC50 [1] | RBA [2] | inhibition (Callithrix jacchus [3]) | IC50 [4] | inhibition (Callithrix jacchus [5]) | RBA [6] | IC50 [7] | inhibition [8] |
| --- | --- | --- | --- | --- | --- | --- | --- | --- |
| O=S(=O)(Nc1cccc(-c2c(O)ccc3cc(-c4cccc(O)c4)ccc23)c1)c1cccc(F)c1 | 462 nM | < 0.1% | < 10% | 396 nM | 33% | < 0.1% | 22 nM | > 30% |
| O=S(=O)(Nc1cccc(-c2c(O)ccc3cc(-c4cccc(O)c4)ccc23)c1)c1ccccc1F | 429 nM | < 0.1% | 19% | 749 nM | < 10% | < 0.1% | 29 nM |  |
| Cc1ccccc1S(=O)(=O)Nc1cccc(-c2c(O)ccc3cc(-c4cccc(O)c4)ccc23)c1 | 525 nM | < 0.1% | 20% | 188 nM | < 10% | < 0.1% | 31 nM |  |
| O=[N+]([O-])c1ccc(S(=O)(=O)Nc2cccc(-c3c(O)ccc4cc(-c5cccc(O)c5)ccc34)c2)c([N+](=O)[O-])c1 |  | < 0.1% | 16% | 371 nM | 36% | < 0.1% | 690 nM |  |
| O=S(=O)(Nc1cccc(-c2c(O)ccc3cc(-c4cccc(O)c4)ccc23)c1)c1cc(F)c(Br)cc1F | 646 nM | < 0.1% | 14% | 223 nM | 17% | < 0.1% | 46 nM | > 30% |
| Cc1cccc(S(=O)(=O)Nc2cccc(-c3c(O)ccc4cc(-c5cccc(O)c5)ccc34)c2)c1 | 440 nM | < 0.1% | < 10% | 446 nM | 11% | < 0.1% | 33 nM |  |
| O=S(=O)(Nc1cccc(-c2c(O)ccc3cc(-c4cccc(O)c4)ccc23)c1)c1ccc(Br)cc1OC(F)(F)F |  | < 0.1% | < 10% | 213 nM | < 10% | < 0.1% | 74 nM | > 30% |
| O=S(=O)(c1ccccc1)n1ccc2ccc(-c3c(O)ccc4cc(-c5cccc(O)c5)ccc34)cc21 |  |  | 14% | 996 nM | 12% |  | 519 nM |  |
| O=S(=O)(Nc1cccc(-c2c(O)ccc3cc(-c4cccc(O)c4)ccc23)c1)c1cccs1 | 316 nM | < 0.1% | 25% | 1100 nM | 18% | < 0.1% | 28 nM | > 30% |
| N#Cc1cccc(S(=O)(=O)Nc2cccc(-c3c(O)ccc4cc(-c5cccc(O)c5)ccc34)c2)c1 | 402 nM | < 0.1% | 11% | 607 nM | < 10% | < 0.1% | 30 nM | > 30% |
| O=S(=O)(c1ccccc1)n1ccc2c(-c3c(O)ccc4cc(-c5cccc(O)c5)ccc34)cccc21 | 1100 nM | < 0.1% | 79% | 391 nM | 43% | < 0.1% | 32 nM |  |
| O=S(=O)(Nc1cccc(-c2c(O)ccc3cc(-c4cccc(O)c4)ccc23)c1)c1ccc2ncccc2c1 | 498 nM | < 0.1% | 38% | 535 nM | 13% | < 0.1% | 92 nM | > 30% |
